Measured values: paper PMC11758009 (Scientific Reports, 2025)

Columns and labels:
[1] = system: LAT1, LAT2, LAT3, LAT4, B^0AT1, ATB^0,+; details: cited from earlier work
SNAT5 = SNAT5 (Homo sapiens, UniProt Q8WUX1); experiment: Xenopus oocyte expression system, L-[14C]glutamine uptake by SNAT5; type: cell-based; details: 1 and 10 µM compound; 50 µM substrate; 30 min; ND96
How it was run: (§1)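 Defolliculated Xenopus laevis oocytes injected with transporter cRNA (25 ng/oocyte), assayed 2–4 days after injection. Uptake at room temperature of 50 µM radiolabelled substrate with test compound at 1 or 10 µM. Buffers were ND96 (pH 7.5) for Na⁺-dependent transport, or a Na⁺-free version with choline chloride. Scintillation counting; mean ± S.D., n = 5–13, three independent oocyte batches.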

SNAT1 = SNAT1 (Homo sapiens, UniProt Q9H2H9); experiment: Xenopus oocyte expression system, L-[14C]alanine uptake by SNAT1; type: cell-based; details: 1 and 10 µM compound; 50 µM substrate; 30 min; ND96
How it was run: as §1

[2] = patients with advanced solid tumors; cited from earlier work
LAT1 [3] = biological target: T1, LAT1 (Homo sapiens, UniProt Q01650); experiment: Xenopus oocyte expression system, L-[14C]leucine uptake by LAT1; type: cell-based; details: 50 µM substrate, 30 min, Na+-free
How it was run: (§2)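 Defolliculated Xenopus laevis oocytes injected with transporter cRNA (25 ng/oocyte) plus equimolar 4F2hc cRNA, and assayed 2–4 days later. Uptake of 50 µM L-[¹⁴C]leucine at room temperature with test compound at 1 or 10 µM. Buffers were ND96 (pH 7.5) or a Na⁺-free version with choline chloride in place of NaCl. Scintillation counting; mean ± S.D., n = 5–13, three oocyte batches.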
Target sequence in this assay (Q01650 whole entry): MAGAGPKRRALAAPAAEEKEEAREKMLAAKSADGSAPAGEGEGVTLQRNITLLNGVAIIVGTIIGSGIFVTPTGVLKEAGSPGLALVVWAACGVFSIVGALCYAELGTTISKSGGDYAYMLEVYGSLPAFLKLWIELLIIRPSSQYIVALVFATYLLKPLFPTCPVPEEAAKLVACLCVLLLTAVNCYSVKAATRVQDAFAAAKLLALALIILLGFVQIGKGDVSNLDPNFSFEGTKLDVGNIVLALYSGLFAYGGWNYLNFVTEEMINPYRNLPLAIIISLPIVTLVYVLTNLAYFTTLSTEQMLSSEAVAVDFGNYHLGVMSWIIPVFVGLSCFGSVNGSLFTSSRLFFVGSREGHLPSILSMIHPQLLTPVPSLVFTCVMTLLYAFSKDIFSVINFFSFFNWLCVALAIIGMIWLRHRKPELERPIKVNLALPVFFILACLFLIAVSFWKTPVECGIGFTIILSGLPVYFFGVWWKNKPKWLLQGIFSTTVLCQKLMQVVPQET
Target sequence in this assay (P08195 102-630 partner): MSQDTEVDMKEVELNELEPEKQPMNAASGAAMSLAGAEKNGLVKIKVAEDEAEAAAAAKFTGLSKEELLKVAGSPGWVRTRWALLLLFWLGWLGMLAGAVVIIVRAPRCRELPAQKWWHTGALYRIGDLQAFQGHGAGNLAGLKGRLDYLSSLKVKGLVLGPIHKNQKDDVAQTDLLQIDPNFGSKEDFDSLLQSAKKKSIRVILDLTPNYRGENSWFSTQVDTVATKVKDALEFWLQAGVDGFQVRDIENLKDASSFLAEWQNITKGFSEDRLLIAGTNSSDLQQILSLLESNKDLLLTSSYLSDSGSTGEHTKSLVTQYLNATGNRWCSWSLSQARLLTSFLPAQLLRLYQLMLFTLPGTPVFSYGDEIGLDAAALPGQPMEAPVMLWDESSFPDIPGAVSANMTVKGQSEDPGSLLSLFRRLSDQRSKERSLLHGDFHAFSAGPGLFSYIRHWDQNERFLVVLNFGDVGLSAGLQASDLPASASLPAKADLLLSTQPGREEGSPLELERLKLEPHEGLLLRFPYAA

S2-LAT1 cells = details: LAT1-expressing cells; cited from earlier work
SNAT4 = SNAT4 (Homo sapiens, UniProt Q969I6); experiment: Xenopus oocyte expression system, L-[14C]alanine uptake by SNAT4; type: cell-based; details: 10 µM compound; 50 µM substrate; 30 min; ND96
How it was run: as §1

ATB^0,+ = ATB^0,+ (Homo sapiens, UniProt Q9UN76); experiment: Xenopus oocyte expression system, L-[14C]leucine uptake by ATB0,+; type: cell-based; details: 1 and 10 µM compound; 50 µM substrate; 30 min; ND96
How it was run: (§3)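 Defolliculated Xenopus laevis oocytes injected with transporter cRNA (25 ng/oocyte) or with water as control, assayed 2–4 days after injection. Uptake over 30 min at room temperature of 50 µM labelled substrate: L-[¹⁴C]leucine for ATB0,+, L-[¹⁴C]tyrosine for TAT1, L-[¹⁴C]cystine for b0,+. Test compound at 1 or 10 µM. Scintillation counting; mean ± S.D., n = 5–13, three oocyte batches.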

S2-LAT2 cells = details: LAT2-expressing cells; cited from earlier work
ASCT2 = ASCT2 (Homo sapiens, UniProt Q15758); experiment: Xenopus oocyte expression system, L-[14C]alanine uptake by ASCT2; type: cell-based; details: 1 and 10 µM compound; 50 µM substrate; 30 min; ND96
How it was run: as §1

LAT1 [4] = biological target: T1, LAT1; experiment: Inhibition of L-[14C]leucine uptake in HEK293-hLAT1 cells; type: cell-based
How it was run: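 HEK293-hLAT1 cells grown 2 days on poly-D-lysine, then preincubated 10 min at 37 °C in Na⁺-free choline-HBSS (HEPES, pH 7.4). L-[¹⁴C]leucine (1–400 µM) uptake for 1 min, with test compound added from DMSO alongside the substrate at two levels (0.1/0.5 or 1/5 µM) or with DMSO alone. Cells washed ice-cold, lysed in NaOH, counted by scintillation, normalised to BCA protein. Michaelis–Menten and Lineweaver–Burk fits gave Ki; mean ± S.D., n = 4.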
Target sequence in this assay (Q01650 whole entry): as the sequence (Q01650 whole entry) above
Target sequence in this assay (P08195 103-630 partner): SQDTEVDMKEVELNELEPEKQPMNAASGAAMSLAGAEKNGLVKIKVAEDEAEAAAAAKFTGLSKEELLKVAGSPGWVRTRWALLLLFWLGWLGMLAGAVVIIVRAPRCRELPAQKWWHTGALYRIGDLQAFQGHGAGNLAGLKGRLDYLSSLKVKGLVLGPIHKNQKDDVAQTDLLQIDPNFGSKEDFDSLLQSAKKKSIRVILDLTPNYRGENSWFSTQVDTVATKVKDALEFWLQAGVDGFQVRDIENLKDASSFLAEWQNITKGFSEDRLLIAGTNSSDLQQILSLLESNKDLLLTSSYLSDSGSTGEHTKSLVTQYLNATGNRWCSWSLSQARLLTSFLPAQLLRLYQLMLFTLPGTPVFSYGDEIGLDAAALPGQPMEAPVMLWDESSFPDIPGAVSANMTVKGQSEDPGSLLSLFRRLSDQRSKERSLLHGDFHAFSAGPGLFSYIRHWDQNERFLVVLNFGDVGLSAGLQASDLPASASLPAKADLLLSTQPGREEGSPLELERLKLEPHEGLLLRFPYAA

y^+LAT2 = y^+LAT2 (Homo sapiens, UniProt Q92536); experiment: Xenopus oocyte expression system, L-[14C]leucine uptake by y+LAT2; type: cell-based; details: 1 and 10 µM compound; 50 µM substrate; 30 min; ND96
How it was run: as §2

HEK293-hLAT2 cells = experiment: Cell proliferation assay; type: cell-based, human; details: 72 h, 0.003-30 µM
How it was run: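 HEK293 cells stably expressing human LAT2, kept under G418 selection at 37 °C and 5% CO₂, were seeded at 1.5 × 10³ cells/well on poly-D-lysine. Next day they were exposed to test compound for 72 h, and cell number was read with CCK-8. Inhibition was calculated as (C – T)/(C – T₀) × 100, with T₀ taken at 0 h. GI₅₀ is the concentration giving 50% inhibition. Mean ± S.D., n = 4.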

b^0,+ = experiment: Xenopus oocyte expression system, L-[14C]cystine uptake by b0,+; type: cell-based; details: 1 and 10 µM compound; 50 µM substrate; 30 min; Na+-free
How it was run: as §3

human LAT2 = human LAT2 (Homo sapiens, UniProt Q9UHI5); experiment: Inhibition of L-[14C]alanine uptake in HEK293-hLAT2 cells; type: cell-based; details: 0.1, 1 and 10 µM compound, 1 µM L-[14C]alanine
How it was run: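 Stable HEK293-hLAT2 cells were seeded at 2.4 × 10⁵ cells/well on poly-D-lysine and grown 2 days. They were pre-incubated 10 min at 37 °C in Na⁺-free HBSS (choline chloride, 25 mM HEPES, pH 7.4). Uptake of 1 µM L-[¹⁴C]alanine ran for 1 min, with test compound (from DMSO stocks) added together with substrate. Cells were washed ice-cold, lysed in 0.1 N NaOH, counted by liquid scintillation, and lysate protein was measured by BCA.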

LAT1 [5] = biological target: T1, LAT1; experiment: Sustained inhibition assay; type: cell-based; details: reduction in inhibition over first 10 min after washout relative to 0 min
How it was run: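 HEK293-hLAT1 cells exposed to test compound or 0.6% DMSO control in culture medium for 30 min at 37 °C. Washed three times and kept in fresh medium for 0, 10, 20, 30 or 60 min or 24 h. Then rinsed with Na⁺-free HBSS and given 1 µM L-[¹⁴C]leucine for 1 min. Uptake taken as % of control at each time. Reduction rate = (%uptake 10 min – %uptake 0 min)/(100 – %uptake 0 min) × 100. Three independent experiments, each in quadruplicate.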
Target sequence in this assay (Q01650 whole entry): as the sequence (Q01650 whole entry) above
Target sequence in this assay (P08195 103-630 partner): as the sequence (P08195 103-630 partner) above

LAT1 [6] = biological target: T1, LAT1; experiment: Temperature-dependent uptake of 14C-labeled compound in HEK293-hLAT1 cells; type: cell-based; details: 1 µM 14C-labeled compound, 1 min, 37 °C vs on ice
How it was run: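 HEK293-hLAT1 cells in Na⁺-free HBSS given 1 µM ¹⁴C-labelled test compound, or 1 µM L-[¹⁴C]leucine for comparison, for 1 min on ice or at 37 °C. Cell-associated radioactivity measured by scintillation counting of the lysate.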
Target sequence in this assay (Q01650 whole entry): as the sequence (Q01650 whole entry) above
Target sequence in this assay (P08195 103-630 partner): as the sequence (P08195 103-630 partner) above

HEK293-hLAT1 cells = experiment: Cell proliferation assay; type: cell-based; details: Homo sapiens, 72 h, read-out: GI50 (proliferation)
How it was run: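 HEK293 cells stably expressing human LAT1, kept in MEM with 10% FBS, non-essential amino acids and G418 (0.9 mg/mL) at 37 °C and 5% CO₂. Seeded at 1.5 × 10³ cells/well on poly-D-lysine and treated next day with test compound (0.003–30 µM) for 72 h. CCK-8 read-out. Inhibition = (C–T)/(C–T₀) × 100, with T₀ at 0 h. GI50 from curve fit; mean ± S.D., n = 4.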

biliary tract cancer = details: phase II, patients with biliary tract cancer; cited from earlier work
[7] = liver; cited from earlier work
LAT2 = LAT2 (Homo sapiens, UniProt Q9UHI5); experiment: Xenopus oocyte expression system, L-[14C]alanine uptake by LAT2; type: cell-based; details: 1 and 10 µM compound; 50 µM substrate; 30 min
How it was run: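 Defolliculated Xenopus laevis oocytes were injected with polyadenylated human LAT2 cRNA (25 ng/oocyte) plus equimolar 4F2hc cRNA. Water-injected oocytes served as controls. After 2–4 days, oocytes took up 50 µM ¹⁴C-labelled substrate for 30 min at room temperature, with or without test compound, in ND96 (pH 7.5) or its Na⁺-free choline chloride version. Radioactivity was determined by liquid scintillation counting.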

B^0AT1 = B^0AT1 (Homo sapiens, UniProt Q695T7); experiment: Xenopus oocyte expression system, L-[14C]leucine uptake by B0AT1; type: cell-based; details: 1 and 10 µM compound; 50 µM substrate; 30 min; ND96
How it was run: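 B⁰AT1 cRNA (25 ng/oocyte) co-injected with equimolar collectrin cRNA into defolliculated Xenopus laevis oocytes, assayed 2–4 days later. Uptake of 50 µM L-[¹⁴C]leucine over 30 min at room temperature in ND96 (pH 7.5), with test compound at 1 or 10 µM. Water-injected oocytes served as controls. Scintillation counting; mean ± S.D., n = 5–13, three oocyte batches.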

LAT4 = LAT4 (Homo sapiens, UniProt Q8N370); experiment: Xenopus oocyte expression system, L-[14C]leucine uptake by LAT4; type: cell-based; details: 1 and 10 µM compound; 50 µM substrate; 30 min
How it was run: as §1

TAT1 = TAT1 (Homo sapiens, UniProt Q8TF71); experiment: Xenopus oocyte expression system, L-[14C]tyrosine uptake by TAT1; type: cell-based; details: 1 and 10 µM compound; 50 µM substrate; 30 min; Na+-free
How it was run: as §3

ASCT1 = ASCT1 (Homo sapiens, UniProt P43007); experiment: Xenopus oocyte expression system, L-[14C]alanine uptake by ASCT1; type: cell-based; details: 1 and 10 µM compound; 50 µM substrate; 30 min; ND96
How it was run: as §1

LAT3 = LAT3 (Homo sapiens, UniProt O75387); experiment: Xenopus oocyte expression system, L-[14C]leucine uptake by LAT3; type: cell-based; details: 1 and 10 µM compound; 50 µM substrate; 30 min
How it was run: as §1

y^+LAT1 = y^+LAT1 (Homo sapiens, UniProt Q9UM01); experiment: Xenopus oocyte expression system, L-[14C]leucine uptake by y+LAT1; type: cell-based; details: 1 and 10 µM compound; 50 µM substrate; 30 min; ND96
How it was run: as §2

SNAT2 = SNAT2 (Homo sapiens, UniProt Q96QD8); experiment: Xenopus oocyte expression system, L-[14C]alanine uptake by SNAT2; type: cell-based; details: 1 and 10 µM compound; 50 µM substrate; 30 min; ND96
How it was run: as §1

SNAT3 = SNAT3 (Homo sapiens, UniProt Q99624); experiment: Xenopus oocyte expression system, L-[14C]glutamine uptake by SNAT3; type: cell-based; details: 1 and 10 µM compound; 50 µM substrate; 30 min; ND96
How it was run: as §1

Sequence of ASCT2 (Q15758 whole entry): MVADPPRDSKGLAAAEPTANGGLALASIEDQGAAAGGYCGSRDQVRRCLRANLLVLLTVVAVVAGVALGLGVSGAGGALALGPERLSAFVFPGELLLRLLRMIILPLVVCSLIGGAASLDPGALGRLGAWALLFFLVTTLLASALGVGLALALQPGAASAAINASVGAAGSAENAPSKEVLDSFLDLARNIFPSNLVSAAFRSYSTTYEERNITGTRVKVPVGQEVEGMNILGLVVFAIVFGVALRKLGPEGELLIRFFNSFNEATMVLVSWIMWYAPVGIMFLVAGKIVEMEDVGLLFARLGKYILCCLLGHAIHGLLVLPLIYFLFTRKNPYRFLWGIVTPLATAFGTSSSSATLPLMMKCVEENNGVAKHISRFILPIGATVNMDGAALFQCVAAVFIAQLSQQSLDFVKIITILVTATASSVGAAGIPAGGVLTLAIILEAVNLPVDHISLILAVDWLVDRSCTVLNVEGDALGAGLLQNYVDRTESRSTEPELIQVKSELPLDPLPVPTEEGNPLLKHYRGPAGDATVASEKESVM
Sequence of SNAT1 (Q9H2H9 whole entry): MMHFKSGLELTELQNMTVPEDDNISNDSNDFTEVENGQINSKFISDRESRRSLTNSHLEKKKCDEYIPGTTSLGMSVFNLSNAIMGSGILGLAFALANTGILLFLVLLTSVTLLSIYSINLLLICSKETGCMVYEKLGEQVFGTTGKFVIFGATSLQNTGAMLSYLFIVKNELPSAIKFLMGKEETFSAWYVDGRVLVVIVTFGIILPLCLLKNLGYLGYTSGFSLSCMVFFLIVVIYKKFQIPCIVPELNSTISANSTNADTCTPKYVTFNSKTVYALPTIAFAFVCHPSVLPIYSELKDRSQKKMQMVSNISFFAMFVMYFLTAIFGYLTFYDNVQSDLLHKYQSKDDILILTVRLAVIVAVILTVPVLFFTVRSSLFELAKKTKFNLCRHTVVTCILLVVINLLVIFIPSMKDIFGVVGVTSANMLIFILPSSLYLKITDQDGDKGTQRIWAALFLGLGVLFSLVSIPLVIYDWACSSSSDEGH
Sequence of ATB^0,+ (Q9UN76 whole entry): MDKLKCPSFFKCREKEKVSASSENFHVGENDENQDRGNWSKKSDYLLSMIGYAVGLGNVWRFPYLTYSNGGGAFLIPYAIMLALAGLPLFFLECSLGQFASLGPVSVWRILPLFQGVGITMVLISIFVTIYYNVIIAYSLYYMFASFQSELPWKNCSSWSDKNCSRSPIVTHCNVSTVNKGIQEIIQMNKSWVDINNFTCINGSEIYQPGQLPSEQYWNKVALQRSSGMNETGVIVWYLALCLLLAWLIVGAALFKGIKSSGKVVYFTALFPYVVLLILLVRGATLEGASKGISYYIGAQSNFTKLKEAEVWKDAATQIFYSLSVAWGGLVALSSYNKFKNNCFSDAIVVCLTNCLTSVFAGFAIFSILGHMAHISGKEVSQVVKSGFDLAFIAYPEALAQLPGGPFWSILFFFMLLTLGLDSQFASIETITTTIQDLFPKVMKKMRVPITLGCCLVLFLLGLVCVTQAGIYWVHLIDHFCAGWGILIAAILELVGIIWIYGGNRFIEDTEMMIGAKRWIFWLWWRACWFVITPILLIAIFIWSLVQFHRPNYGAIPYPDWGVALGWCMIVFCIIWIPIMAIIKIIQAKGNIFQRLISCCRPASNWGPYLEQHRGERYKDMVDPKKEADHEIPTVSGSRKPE
Sequence of LAT4 (Q8N370 whole entry): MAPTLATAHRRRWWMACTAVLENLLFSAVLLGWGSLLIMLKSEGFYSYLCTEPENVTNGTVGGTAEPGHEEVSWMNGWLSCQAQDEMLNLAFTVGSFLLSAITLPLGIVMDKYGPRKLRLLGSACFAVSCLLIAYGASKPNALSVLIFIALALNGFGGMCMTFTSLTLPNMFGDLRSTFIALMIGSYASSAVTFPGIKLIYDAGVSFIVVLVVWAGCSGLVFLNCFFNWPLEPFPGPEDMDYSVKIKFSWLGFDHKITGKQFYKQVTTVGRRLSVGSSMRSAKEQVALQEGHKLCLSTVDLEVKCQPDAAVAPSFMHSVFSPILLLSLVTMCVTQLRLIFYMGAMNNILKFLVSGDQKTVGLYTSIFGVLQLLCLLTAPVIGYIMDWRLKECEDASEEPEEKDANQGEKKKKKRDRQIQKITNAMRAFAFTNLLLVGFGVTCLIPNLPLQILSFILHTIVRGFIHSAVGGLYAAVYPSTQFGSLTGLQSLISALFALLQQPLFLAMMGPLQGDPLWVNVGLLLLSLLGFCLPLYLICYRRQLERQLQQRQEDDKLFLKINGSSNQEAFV
Sequence of SNAT2 (Q96QD8 whole entry): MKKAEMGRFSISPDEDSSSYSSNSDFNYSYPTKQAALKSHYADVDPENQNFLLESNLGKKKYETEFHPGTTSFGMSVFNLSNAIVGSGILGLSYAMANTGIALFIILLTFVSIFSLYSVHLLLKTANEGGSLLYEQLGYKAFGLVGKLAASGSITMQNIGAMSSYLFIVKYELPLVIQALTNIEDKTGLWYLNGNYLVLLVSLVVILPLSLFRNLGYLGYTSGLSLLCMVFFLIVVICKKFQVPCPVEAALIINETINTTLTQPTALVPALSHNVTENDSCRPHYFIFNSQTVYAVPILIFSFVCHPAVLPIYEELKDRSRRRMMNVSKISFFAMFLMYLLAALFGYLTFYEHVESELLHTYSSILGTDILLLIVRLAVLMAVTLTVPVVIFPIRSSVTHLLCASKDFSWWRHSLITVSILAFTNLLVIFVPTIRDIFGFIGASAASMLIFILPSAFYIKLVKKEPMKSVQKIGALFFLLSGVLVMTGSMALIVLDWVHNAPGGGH

NC1(C(=O)O)CC2CCC1C2 (centres unmarked) [BCH]
Transporters inhibited [1]: inhibit not only all system L transporters (LAT1, LAT2, LAT3, LAT4) but also B^0AT1 (system B^0) and ATB^0,+ (system B^0,+)

Nc1cc(COc2c(Cl)cc(C[C@H](N)C(=O)O)cc2Cl)c2oc(-c3ccccc3)nc2c1 [nanvuranlat, (2S)-2-amino-3-[4-[(5-amino-2-phenyl-1,3-benzoxazol-7-yl)methoxy]-3,5-dichlorophenyl]propanoic acid]
Inhibition of SNAT5-mediated L-[14C]glutamine uptake (SNAT5): no significant inhibition | Inhibition of SNAT1-mediated L-[14C]alanine uptake (SNAT1): no significant inhibition | Safety profile in clinical trials [2]: acceptable safety profile | Inhibition of LAT1-mediated L-[14C]leucine uptake (LAT1 [3]; 1 µM compound): significantly inhibited | Inhibition of LAT1-mediated L-[14C]leucine uptake (LAT1 [3]; 10 µM compound): significantly inhibited | Growth inhibition of S2-LAT1 cells (S2-LAT1 cells): potently inhibited the growth | Inhibition of SNAT4-mediated L-[14C]alanine uptake (SNAT4): non-significant trend towards inhibition | Inhibition of ATB0,+-mediated L-[14C]leucine uptake (ATB^0,+): Neither compound inhibited | Growth inhibition of S2-LAT2 cells (S2-LAT2 cells): minimal effects | Inhibition of ASCT2-mediated L-[14C]alanine uptake (ASCT2): no significant inhibition | Ki (LAT1 [4]): 38.7 ± 5.1 nM | Inhibition of LAT1-mediated L-[14C]leucine uptake (LAT1 [4]; 0.1, 1 and 10 µM compound, 1 µM L-[14C]leucine, HEK293-hLAT1): inhibited LAT1 in a concentration-dependent manner | Mode of LAT1 inhibition (Lineweaver-Burk plot) (LAT1 [4]; HEK293-hLAT1, L-[14C]leucine): competitive inhibitors | Inhibition of y+LAT2-mediated L-[14C]leucine uptake (y^+LAT2): Neither compound inhibited | Inhibition of proliferation (HEK293-hLAT2 cells): neither compound exhibited an inhibitory effect | Inhibition of b0,+-mediated L-[14C]cystine uptake (b^0,+): Neither compound inhibited | Inhibition of LAT2-mediated L-[14C]alanine uptake (human LAT2): neither compound exhibited inhibitory effects on LAT2 | Inhibition reduction rate (LAT1 [5]): 29.8% | Temperature dependence of cell-associated radioactivity (transport by LAT1) (LAT1 [6]): not transported by LAT1 | GI50 (HEK293-hLAT1 cells): 1830 ± 310 nM | Primary endpoint (progression-free survival) (biliary tract cancer): met its primary endpoint of improving progression-free survival | Metabolism [7]: rapidly metabolized to its N-acetyl derivative in the liver | Inhibition of LAT2-mediated L-[14C]alanine uptake (LAT2): neither nanvuranlat nor N-acetyl-nanvuranlat inhibited | Inhibition of B0AT1-mediated L-[14C]leucine uptake (B^0AT1): Neither compound inhibited | Inhibition of LAT4-mediated L-[14C]leucine uptake (LAT4): no inhibitory effects | Inhibition of TAT1-mediated L-[14C]tyrosine uptake (TAT1): Neither compound inhibited | Inhibition of ASCT1-mediated L-[14C]alanine uptake (ASCT1): no significant inhibition | Inhibition of LAT3-mediated L-[14C]leucine uptake (LAT3): no inhibitory effects | Inhibition of y+LAT1-mediated L-[14C]leucine uptake (y^+LAT1): Neither compound inhibited | Inhibition of SNAT2-mediated L-[14C]alanine uptake (SNAT2): no significant inhibition | Inhibition of SNAT3-mediated L-[14C]glutamine uptake (SNAT3): no significant inhibition
